Assay results taken from ChEMBL document CHEMBL3627671, “Novel derivatives of nitro-substituted salicylic acids: Synthesis, antimicrobial activity and cytotoxicity” (Bioorg Med Chem, 2015).
≈ marks a conversion by molar mass, not a printed value.

How the values were obtained:
[1] = tested on: Mycobacterium tuberculosis; assay: Antimycobacterial activity against Mycobacterium tuberculosis H37Rv 331/88 after 14 days; format: functional; conditions: H37Rv 331/88, 336 h
[2] = tested on: Mycobacterium tuberculosis; assay: Antimycobacterial activity against Mycobacterium tuberculosis H37Rv 331/88 after 21 days; format: functional; conditions: H37Rv 331/88, 504 h
[3] = tested on: Mycobacterium avium; assay: Antimycobacterial activity against Mycobacterium avium 330/80 after 14 days; format: functional; conditions: 330/80, 336 h
[4] = tested on: Mycobacterium avium; assay: Antimycobacterial activity against Mycobacterium avium 330/80 after 21 days; format: functional; conditions: 330/80, 504 h
[5] = tested on: Mycobacterium kansasii; assay: Antimycobacterial activity against Mycobacterium kansasii 235/80 after 7 days; format: functional; conditions: 235/80, 168 h
Procedure, shortened: (§1)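 Šula's semisynthetic medium micromethod at 37 °C, read after 7, 14 and 21 days. The 1.0 McFarland suspension was diluted 10^-4. MIC determined. 6509/96 is a clinical isolate.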

[6] = tested on: Mycobacterium kansasii; assay: Antimycobacterial activity against Mycobacterium kansasii 235/80 after 14 days; format: functional; conditions: 235/80, 336 h; procedure, shortened: as §1
[7] = tested on: Mycobacterium kansasii; assay: Antimycobacterial activity against Mycobacterium kansasii 235/80 after 21 days; format: functional; conditions: 235/80, 504 h; procedure, shortened: as §1
[8] = tested on: Mycobacterium kansasii; assay: Antimycobacterial activity against Mycobacterium kansasii 6509/96 after 7 days; format: functional; conditions: 6509/96, 168 h; procedure, shortened: as §1
[9] = tested on: Mycobacterium kansasii; assay: Antimycobacterial activity against Mycobacterium kansasii 6509/96 after 14 days; format: functional; conditions: 6509/96, 336 h; procedure, shortened: as §1
[10] = tested on: Mycobacterium kansasii; assay: Antimycobacterial activity against Mycobacterium kansasii 6509/96 after 21 days; format: functional; conditions: 6509/96, 504 h; procedure, shortened: as §1
[11] = tested on: Staphylococcus aureus; assay: Antibacterial activity against Staphylococcus aureus CCM 4516/08 after 24 hrs by microdilution broth method; format: functional; conditions: CCM 4516/08, 24 h
[12] = tested on: Staphylococcus aureus; assay: Antibacterial activity against Staphylococcus aureus CCM 4516/08 after 48 hrs by microdilution broth method; format: functional; conditions: CCM 4516/08, 48 h
[13] = tested on: Staphylococcus aureus; assay: Antibacterial activity against methicillin-resistant Staphylococcus aureus H 5996/08 after 24 hrs by microdilution broth method; format: functional; conditions: H 5996/08, 24 h
[14] = tested on: Staphylococcus aureus; assay: Antibacterial activity against methicillin-resistant Staphylococcus aureus H 5996/08 after 48 hrs by microdilution broth method; format: functional; conditions: H 5996/08, 48 h
[15] = tested on: Staphylococcus epidermidis; assay: Antibacterial activity against Staphylococcus epidermidis H 6966/08 after 24 hrs by microdilution broth method; format: functional; conditions: H 6966/08, 24 h
Procedure, shortened: (§2)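 Mueller-Hinton broth microdilution (modified M07-A07), pH 7.4 (±0.2). Compounds dissolved in DMSO, tested at final 500 to 0.49 µmol/L. Inoculum in sterile water matched to 0.5 McFarland. Incubated in the dark, humid atmosphere, 35 °C, read at 24 and 48 h visually and at 540 nm. MIC taken as ≥95% growth reduction (IC95) versus control.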

[16] = tested on: Staphylococcus epidermidis; assay: Antibacterial activity against Staphylococcus epidermidis H 6966/08 after 48 hrs by microdilution broth method; format: functional; conditions: H 6966/08, 48 h; procedure, shortened: as §2
[17] = tested on: Enterococcus sp.; assay: Antibacterial activity against Enterococcus sp. J 14365/08 after 24 hrs by microdilution broth method; format: functional; conditions: J 14365/08, 24 h; procedure, shortened: as §2
[18] = tested on: Enterococcus sp.; assay: Antibacterial activity against Enterococcus sp. J 14365/08 after 48 hrs by microdilution broth method; format: functional; conditions: J 14365/08, 48 h; procedure, shortened: as §2
[19] = tested on: Escherichia coli; assay: Antibacterial activity against Escherichia coli CCM4517 after 24 hrs by microdilution broth method; format: functional; conditions: CCM4517, 24 h; procedure, shortened: as §2
[20] = tested on: Escherichia coli; assay: Antibacterial activity against Escherichia coli CCM4517 after 48 hrs by microdilution broth method; format: functional; conditions: CCM4517, 48 h; procedure, shortened: as §2
[21] = tested on: Klebsiella pneumoniae; assay: Antibacterial activity against Klebsiella pneumoniae D 11750/08 after 24 hrs by microdilution broth method; format: functional; conditions: D 11750/08, 24 h; procedure, shortened: as §2
[22] = tested on: Klebsiella pneumoniae; assay: Antibacterial activity against Klebsiella pneumoniae D 11750/08 after 48 hrs by microdilution broth method; format: functional; conditions: D 11750/08, 48 h; procedure, shortened: as §2
[23] = tested on: Klebsiella pneumoniae; assay: Antibacterial activity against ESBL-positive Klebsiella pneumoniae J 14368/08 after 24 hrs by microdilution broth method; format: functional; conditions: J 14368/08, 24 h; procedure, shortened: as §2
[24] = tested on: Klebsiella pneumoniae; assay: Antibacterial activity against ESBL-positive Klebsiella pneumoniae J 14368/08 after 48 hrs by microdilution broth method; format: functional; conditions: J 14368/08, 48 h; procedure, shortened: as §2
[25] = tested on: Pseudomonas aeruginosa; assay: Antibacterial activity against Pseudomonas aeruginosa CCM 1961 after 24 hrs by microdilution broth method; format: functional; conditions: CCM 1961, 24 h; procedure, shortened: as §2
[26] = tested on: Pseudomonas aeruginosa; assay: Antibacterial activity against Pseudomonas aeruginosa CCM 1961 after 48 hrs by microdilution broth method; format: functional; conditions: CCM 1961, 48 h; procedure, shortened: as §2
[27] = tested on: Candida albicans; assay: Antifungal activity against Candida albicans ATCC 44859 after 24 hrs by microdilution broth method; format: functional; conditions: ATCC 44859, 24 h
Procedure, shortened: (§3)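 CLSI M27-A3 broth microdilution in RPMI 1640 with glutamine, buffered to pH 7.0 with MOPS; DMSO diluent. Yeast inoculum 5 × 10^3 ± 0.2 CFU/mL. Moulds grown on Sabouraud agar 3–10 days before spore harvest, final inoculum 0.5-5 × 10^4 CFU/mL, checked in a Bürker chamber. Incubated dark, humid, 35 °C, read at 24 and 48 h visually and at 540 nm. MIC taken as ≥80% (yeasts) or ≥50% (filamentous) growth reduction versus control.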

[28] = tested on: Candida albicans; assay: Antifungal activity against Candida albicans ATCC 44859 after 48 hrs by microdilution broth method; format: functional; conditions: ATCC 44859, 48 h; procedure, shortened: as §3
[29] = tested on: Candida tropicalis; assay: Antifungal activity against Candida tropicalis 156 after 24 hrs by microdilution broth method; format: functional; conditions: Candida tropicalis, 156, 24 h; procedure, shortened: as §3
[30] = tested on: Candida tropicalis; assay: Antifungal activity against Candida tropicalis 156 after 48 hrs by microdilution broth method; format: functional; conditions: Candida tropicalis, 156, 48 h; procedure, shortened: as §3
[31] = tested on: Pichia kudriavzevii; assay: Antifungal activity against Candida krusei E28 after 24 hrs by microdilution broth method; format: functional; conditions: E28, 24 h; procedure, shortened: as §3
[32] = tested on: Pichia kudriavzevii; assay: Antifungal activity against Candida krusei E28 after 48 hrs by microdilution broth method; format: functional; conditions: E28, 48 h; procedure, shortened: as §3
[33] = tested on: Nakaseomyces glabratus; assay: Antifungal activity against Candida glabrata 20/I after 24 hrs by microdilution broth method; format: functional; procedure, shortened: as §3
[34] = tested on: Nakaseomyces glabratus; assay: Antifungal activity against Candida glabrata 20/I after 48 hrs by microdilution broth method; format: functional; procedure, shortened: as §3
[35] = tested on: Trichosporon asahii; assay: Antifungal activity against Trichosporon asahii 1188 after 24 hrs by microdilution broth method; format: functional; conditions: Trichosporon asahii, 1188, 24 h; procedure, shortened: as §3
[36] = tested on: Trichosporon asahii; assay: Antifungal activity against Trichosporon asahii 1188 after 48 hrs by microdilution broth method; format: functional; conditions: Trichosporon asahii, 1188, 48 h; procedure, shortened: as §3
[37] = tested on: Aspergillus fumigatus; assay: Antifungal activity against Aspergillus fumigatus 231 after 24 hrs by microdilution broth method; format: functional; conditions: Aspergillus fumigatus, 231, 24 h; procedure, shortened: as §3
[38] = tested on: Aspergillus fumigatus; assay: Antifungal activity against Aspergillus fumigatus 231 after 48 hrs by microdilution broth method; format: functional; conditions: Aspergillus fumigatus, 231, 48 h; procedure, shortened: as §3
[39] = tested on: Lichtheimia corymbifera; assay: Antifungal activity against Absidia corymbifera 272 after 24 hrs by microdilution broth method; format: functional; conditions: Lichtheimia corymbifera, 272, 24 h; procedure, shortened: as §3
[40] = tested on: Lichtheimia corymbifera; assay: Antifungal activity against Absidia corymbifera 272 after 48 hrs by microdilution broth method; format: functional; conditions: Lichtheimia corymbifera, 272, 48 h; procedure, shortened: as §3
[41] = tested on: Trichophyton mentagrophytes; assay: Antifungal activity against Trichophyton mentagrophytes 445 after 24 hrs by microdilution broth method; format: functional; conditions: Trichophyton mentagrophytes, 445, 24 h
[42] = tested on: Trichophyton mentagrophytes; assay: Antifungal activity against Trichophyton mentagrophytes 445 after 48 hrs by microdilution broth method; format: functional; conditions: Trichophyton mentagrophytes, 445, 48 h
[43] = tested on: HepG2; assay: Cytotoxicity against human HepG2 cells after 24 hrs […]; format: cell-based; conditions: HepG2, 24 h
[44] = Selectivity index, ratio of CI50 for human HepG2 cells to MIC100 for Mycobacterium tuberculosis H37Rv 331/88

O=C(Nc1cc(C(F)(F)F)cc(C(F)(F)F)c1)c1ccc([N+](=O)[O-])cc1O gave an MIC [1] of 4 µM (≈ 1.58 µg/mL), an MIC [2] of 8 µM (≈ 3.15 µg/mL) and an MIC [3] of 32 µM (≈ 12.6 µg/mL). It also gave an MIC [4] of 32 µM (≈ 12.6 µg/mL), an MIC [5] of 8 µM (≈ 3.15 µg/mL) and an MIC [6] of 16 µM (≈ 6.31 µg/mL). The MIC [7] was 16 µM (≈ 6.31 µg/mL), the MIC [8] was 16 µM (≈ 6.31 µg/mL) and the MIC [9] was 16 µM (≈ 6.31 µg/mL). The MIC [10] was 16 µM (≈ 6.31 µg/mL), the MIC [11] was 1.95 µM (≈ 0.769 µg/mL) and the MIC [12] was 1.95 µM (≈ 0.769 µg/mL). For the same compound, the MIC [13] was 0.98 µM (≈ 0.386 µg/mL), the MIC [14] was 0.98 µM (≈ 0.386 µg/mL) and the MIC [15] was 1.95 µM (≈ 0.769 µg/mL). For the same compound, the MIC [16] was 1.95 µM (≈ 0.769 µg/mL), the MIC [17] was 62.5 µM (≈ 24.6 µg/mL) and the MIC [18] was 125 µM (≈ 49.3 µg/mL). It also gave an MIC [19] greater than 500 µM, an MIC [20] greater than 500 µM and an MIC [21] greater than 500 µM. For the same compound, the MIC [22] was greater than 500 µM, the MIC [23] was greater than 500 µM and the MIC [24] was greater than 500 µM. The MIC [25] was greater than 500 µM, the MIC [26] was greater than 500 µM and the MIC [27] was greater than 500 µM. It also gave an MIC [28] greater than 500 µM, an MIC [29] greater than 500 µM and an MIC [30] greater than 500 µM. For the same compound, the MIC [31] was greater than 500 µM, the MIC [32] was greater than 500 µM and the MIC [33] was greater than 500 µM. For the same compound, the MIC [34] was greater than 500 µM, the MIC [35] was greater than 500 µM and the MIC [36] was greater than 500 µM. For the same compound, the MIC [37] was greater than 500 µM, the MIC [38] was greater than 500 µM and the MIC [39] was greater than 500 µM. It also gave an MIC [40] greater than 500 µM, an MIC [41] greater than 500 µM and an MIC [42] greater than 500 µM. For the same compound, the IC50 [43] was 4.4 µM and the “Selectivity Index” value [44] was 0.55.
